Measured values: publication PMC6146057 (ACS chemical neuroscience, 2018)
Substitutions are numbered along the chain they refer to. Values joined by “and” are separate entries in the source; they are usually repeats but may differ in a detail not shown here. Identical values can stand only once.

How the values were obtained:
[1] = target: T1, M1 (Homo sapiens, UniProt P11229); assay: Calcium mobilization assay, high expression human M1 cell line; format: cell-based
T1 sequence (P11229 1-460): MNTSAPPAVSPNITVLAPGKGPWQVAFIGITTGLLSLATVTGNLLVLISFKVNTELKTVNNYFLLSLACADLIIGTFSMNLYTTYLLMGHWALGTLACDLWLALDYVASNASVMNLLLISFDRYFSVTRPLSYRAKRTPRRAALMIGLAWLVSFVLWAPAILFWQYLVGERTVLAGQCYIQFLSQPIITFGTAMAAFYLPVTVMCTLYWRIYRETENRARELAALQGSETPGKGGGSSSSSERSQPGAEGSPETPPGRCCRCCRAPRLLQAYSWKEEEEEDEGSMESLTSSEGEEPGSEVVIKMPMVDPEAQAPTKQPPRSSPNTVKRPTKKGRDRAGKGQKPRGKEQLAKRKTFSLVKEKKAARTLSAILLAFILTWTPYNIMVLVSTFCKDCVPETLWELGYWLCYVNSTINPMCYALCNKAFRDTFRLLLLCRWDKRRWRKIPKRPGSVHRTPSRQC
Procedure, shortened: (§1)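 Muscarinic receptor-expressing CHO cells were plated at 20,000 cells/well in medium without G418 the day before. They were loaded with 1.15 μM Fluo-4 AM for 45 min at 37 °C in HBSS with 20 mM HEPES and 2.5 mM probenecid. Test compound (10-point 1:3 series, top final 30 μM) was added for 2.5 min, then EC20 ACh for 1 min. Calcium flux was fitted with a four-parameter logistic curve.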

[2] = target: T2, rat M1 (Rattus norvegicus, UniProt P08482); assay: Calcium mobilization assay, rat M1 cell line; format: cell-based
T2 sequence (P08482 1-460): T1 sequence (P11229 1-460) with A5V, T254S, P309S, R320K, A337G, I413V
Procedure, shortened: as §1

[3] = target: T3, mouse M1 (Mus musculus, UniProt P12657); assay: Calcium mobilization assay, mouse M1 cell line with low expression; format: cell-based
T3 sequence (P12657 1-460): T1 sequence (P11229 1-460) with A5V, T254S, R320K, A337G, I413V

[4] = system: human M2–M5; assay: Calcium mobilization selectivity, human M2–M5; format: cell-based; conditions: Figure 4A
Procedure, shortened: as §1

[5] = system: rat M2-M5; assay: Calcium mobilization selectivity, rat M2-M5; format: cell-based; conditions: Figure 4B
Procedure, shortened: as §1

[6] = target: T1, M1; assay: M1 PAM potency at increasing ACh concentration; format: cell-based; conditions: for EC50: M1 PAM potency
[7] = system: mice; assay: High dose phenotypic mouse seizure liability screen; format: in vivo; conditions: 100 mg/kg i.p., up to 3 h
[8] = Plasma protein binding by equilibrium dialysis, human; format: in vitro ADME; conditions: pH 7.4
Procedure, shortened: (§2)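 Plasma spiked with test article was dialysed against 25 mM phosphate buffer, pH 7.4, by equilibrium dialysis for 4 h at 37 °C with shaking. Aliquots from each chamber were matrix-matched, extracted with ice-cold acetonitrile, centrifuged and quantified by LC/MS/MS.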

[9] = Plasma protein binding by equilibrium dialysis, rat; format: in vitro ADME; conditions: pH 7.4
Procedure, shortened: as §2

[10] = Rat brain homogenate binding; format: in vitro ADME
[11] = Rat PK IV/PO crossover study; format: in vivo
Procedure, shortened: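 Male Sprague–Dawley rats with carotid and jugular cannulae (n = 2) were dosed IV at 1.0 mg/kg in 10% EtOH, 50% PEG 400 and 40% saline. For oral dosing, fasted rats received 3 mg/kg by gavage as a microsuspension in 30% Captisol. Carotid blood was sampled from 0.117 to 24 h, and EDTA plasma was analysed by LC/MS/MS. Parameters came from noncompartmental analysis.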

[12] = system: rats; assay: Modified Irwin Toxicology Battery in rats; format: in vivo, rat; conditions: 56.6 mg/kg i.p.
Procedure, shortened: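 Rats received vehicle or test compound at 56.6 mg/kg i.p. in 10% Tween 80 (2 mL/kg; n = 3) after baseline assessment. A blinded observer scored autonomic and somatomotor parameters at 15, 30, 60, 180 and […].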

[13] = system: nonhuman primate (NHP); assay: Nonhuman primate adverse effect assessment; format: in vivo
[14] = ACh concentration increased to EC70

## O=C(N[C@H]1CCCC[C@@H]1O)[C@H]1CN(Cc2ccc(-n3cccn3)cc2)c2ccccc2O1 [VU0486846, (2R)-N-[(1S,2S)-2-Hydroxycyclohexyl]-4-[(4-pyrazol-1-ylphenyl)-methyl]-2,3-dihydro-1,4-benzoxazine-2-carboxamide]
[1]; Human M1 CRC EC50, Figure 4A
  EC50: 308 nM
[1]; M1 PAM EC50, human M1, high expression line, EC20 ACh
  EC50: 310 nM
[1]; M1 PAM pEC50, human M1, high expression line, EC20 ACh
  EC50: 295 nM
[1]; M1 agonist activity pEC50, human M1, high expression line, compound alone
  EC50: 4070 nM and 4270 nM
[1]; human M1, high expression line
  M1 PAM efficacy, % ACh Max: 85 ± 2 % ACh Max
[1]; human M1, high expression line, compound alone
  M1 agonist activity, % ACh Max: 39 ± 3 % ACh Max and 29 ± 6 % ACh Max
[2]; M1 PAM pEC50, rat M1 cell line, high expression
  EC50: 234 nM
[2]; M1 agonist activity EC50, rat M1 cell line, compound alone
  EC50: 5600 nM
[2]; M1 agonist activity pEC50, rat M1 cell line, compound alone
  EC50: 5370 nM
[2]; Rat M1 CRC EC50, Figure 4B
  EC50: 253 nM
[2]; rat M1 cell line, compound alone
  M1 agonist activity, % ACh: 26 ± 6 % ACh
[2]; rat M1 cell line, high expression
  M1 PAM efficacy, % ACh Max: 83 ± 1 % ACh Max
[3]; M1 PAM EC50, mouse M1 cell line
  EC50: 600 nM
[3]; M1 PAM pEC50, mouse M1 cell line
  EC50: 562 nM
[3]; mouse M1 cell line
  M1 PAM efficacy, % ACh Max: 77 ± 4 % ACh Max
[3]; mouse M1 cell line, compound alone
  M1 agonism, % ACh Max: 9 ± 1 % ACh Max
[4]
  Activity at human M2–M5 (selectivity): highly selective
[4]; listed as 16
  Activity at human M2–M5 (selectivity): inactive
[5]
  Activity at rat M2–M5 (selectivity): highly selective
[5]; listed as 16
  Activity at rat M2–M5 (selectivity): inactive
[6]; [14]
  M1 PAM efficacy, % ACh Max: 90 ± 1 % ACh Max
  EC50: 68 ± 11 nM
[6]; very low level of ACh (~EC9)
  EC50: 430 ± 120 nM
  M1 PAM efficacy, % ACh Max: 84 ± 2 % ACh Max
[7]
  Seizure liability: devoid of seizure liability
[8]
  fraction unbound at 4 h: 0.12
[9]
  fraction unbound at 4 h: 0.11
[10]
  fraction unbound: 0.03
[11]; male, Sprague-Dawley, rat, plasma
  half-life: 72 min
[11]; male, Sprague-Dawley, rat, plasma, intravenous, 1 mg/kg
  Vd: 1.8 L/kg
[11]; male, Sprague-Dawley, rat, plasma, iv, 1 mg/kg
  clearance: 89 mL/min/kg
[11]; male, Sprague-Dawley, rat, plasma, po, 3 mg/kg
  bioavailability: 95.9%
[11]; rat PK study
  Adverse events or cholinergic side effects in PK study: No adverse events or cholinergic side effects
[12]
  free brain levels: 32 nM
  free terminal plasma exposure: 489 nM
  total brain levels: 1.15 µM
  total terminal plasma exposure: 4.4 µM
[12]; 3 h evaluation period
  Cholinergic side effects or adverse effects: did not produce any cholinergic side effects or pronounced adverse effects
[13]
  total plasma levels: ~ 2 μM
[13]; at achieved plasma levels
  Adverse effects: without any adverse effects
